ChEMBL document CHEMBL1122499, “Structural requirements of olefinic 5-substituted deoxyuridines for antiherpes activity” (1983)
Converted amounts (≈) assume the structure as drawn.

Each molecule was assayed on Human alphaherpesvirus 1 (assay: Antiviral activity against herpes simplex virus type 1 (HSV-1) determined in baby hamster kidney cells). Settings: not given.
Type: functional
How it was run: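 Microplaque reduction with HSV-1 strain S3. Serial 0.5 log virus dilutions were inoculated onto baby hamster kidney cell monolayers in microtiter plates for infectivity end-point titration. Compound was present in the overlay (Dulbecco-modified Eagle MEM, 10% donor calf serum, 0.5% carboxymethylcellulose). MIC was the lowest concentration that cut the virus infectivity end point by at least 1 log versus the untreated control.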
O=c1[nH]c(=O)n([C@H]2C[C@H](O)[C@@H](CO)O2)cc1/C=C/Br (stereo in doubt; 2) [BRIVUDINE] was tested, and the MIC was 0.005 µg/mL (≈ 0.015 µM).
In the case of O=c1[nH]c(=O)n([C@H]2C[C@H](O)[C@@H](CO)O2)cc1/C=C/Br (stereo in doubt; 4) [BRIVUDINE], the MIC is reported as 0.1 µg/mL (≈ 0.3 µM).

Same assay, conditions: Human alphaherpesvirus 1; read-out: MIC
Work on C/C=C/Cc1cn([C@H]2C[C@H](O)[C@@H](CO)O2)c(=O)[nH]c1=O.C/C=C\Cc1cn([C@H]2C[C@H](O)[C@@H](CO)O2)c(=O)[nH]c1=O yielded an MIC of 10 µg/mL.
In the case of C/C(Br)=C/c1cn([C@H]2C[C@H](O)[C@@H](CO)O2)c(=O)[nH]c1=O.C/C(Br)=C\c1cn([C@H]2C[C@H](O)[C@@H](CO)O2)c(=O)[nH]c1=O, the MIC is reported as 1 µg/mL.
N#C/C=C/c1cn([C@H]2C[C@H](O)[C@@H](CO)O2)c(=O)[nH]c1=O showed an MIC of over 25 µg/mL.
Molecule CCC#Cc1cn([C@H]2C[C@H](O)[C@@H](CO)O2)c(=O)[nH]c1=O has an MIC of 10 µg/mL (≈ 35.7 µM).
With CC#Cc1cn([C@H]2C[C@H](O)[C@@H](CO)O2)c(=O)[nH]c1=O the MIC was 1 µg/mL (≈ 3.76 µM).
For C/C=C/c1cn([C@H]2C[C@H](O)[C@@H](CO)O2)c(=O)[nH]c1=O, the MIC was 0.5 µg/mL (≈ 1.86 µM).
Work on CCCCc1cn([C@H]2C[C@H](O)[C@@H](CO)O2)c(=O)[nH]c1=O yielded an MIC of 10 µg/mL (≈ 35.2 µM).
COC(=O)/C(C)=C/c1cn([C@H]2C[C@H](O)[C@@H](CO)O2)c(=O)[nH]c1=O was tested, and the MIC was over 100 µg/mL.
Molecule COC(=O)/C=C(\C)c1cn([C@H]2C[C@H](O)[C@@H](CO)O2)c(=O)[nH]c1=O has an MIC of over 100 µg/mL.
With CC(C)(C)/C=C/c1cn([C@H]2C[C@H](O)[C@@H](CO)O2)c(=O)[nH]c1=O the MIC was over 10 µg/mL.
In the case of CCC/C=C/c1cn([C@H]2C[C@H](O)[C@@H](CO)O2)c(=O)[nH]c1=O, the MIC is reported as over 100 µg/mL.
C/C=C(/C)c1cn([C@H]2C[C@H](O)[C@@H](CO)O2)c(=O)[nH]c1=O showed an MIC of over 100 µg/mL.
CC(C)=Cc1cn([C@H]2C[C@H](O)[C@@H](CO)O2)c(=O)[nH]c1=O gave an MIC of over 50 µg/mL.
For C/C=C/c1cn([C@H]2C[C@H](O)[C@@H](CO)O2)c(=O)nc1N, the MIC was 50 µg/mL (≈ 187 µM).
In the case of CC/C=C/c1cn([C@H]2C[C@H](O)[C@@H](CO)O2)c(=O)[nH]c1=O, the MIC is reported as 0.5 µg/mL (≈ 1.77 µM).
C/C(=C\Cl)c1cn([C@H]2C[C@H](O)[C@@H](CO)O2)c(=O)[nH]c1=O was tested, and the MIC was over 100 µg/mL.
CS/C=C/c1cn([C@H]2C[C@H](O)[C@@H](CO)O2)c(=O)[nH]c1=O showed an MIC of 0.5 µg/mL (≈ 1.66 µM).
Work on C/C=C\c1cn([C@H]2C[C@H](O)[C@@H](CO)O2)c(=O)[nH]c1=O yielded an MIC of 100 µg/mL (≈ 373 µM).
With C/C(=C\Br)c1cn([C@H]2C[C@H](O)[C@@H](CO)O2)c(=O)[nH]c1=O the MIC was 0.1 µg/mL (≈ 0.288 µM).
In the case of CCCC/C=C/c1cn([C@H]2C[C@H](O)[C@@H](CO)O2)c(=O)[nH]c1=O, the MIC is reported as over 100 µg/mL.
Work on C/C=C/c1cn([C@H]2C[C@H](O)[C@@H](CO)O2)c(=O)[nH]c1=S yielded an MIC of 100 µg/mL (≈ 352 µM).
With C/C=C(\C)c1cn([C@H]2C[C@H](O)[C@@H](CO)O2)c(=O)[nH]c1=O the MIC was 50 µg/mL (≈ 177 µM).
C/C=C\c1cn([C@H]2C[C@H](O)[C@@H](CO)O2)c(=O)nc1N showed an MIC of over 100 µg/mL.
COC(=O)/C=C/C=C/c1cn([C@H]2C[C@H](O)[C@@H](CO)O2)c(=O)[nH]c1=O showed an MIC of over 100 µg/mL.
Work on C=C(Cl)Cc1cn([C@H]2C[C@H](O)[C@@H](CO)O2)c(=O)[nH]c1=O yielded an MIC of 50 µg/mL (≈ 165 µM).
In the case of C=CCc1cn([C@H]2C[C@H](O)[C@@H](CO)O2)c(=O)[nH]c1=O, the MIC is reported as 100 µg/mL (≈ 373 µM).
Work on O=c1[nH]c(=O)n([C@H]2C[C@H](O)[C@@H](CO)O2)cc1C=C(Br)Br yielded an MIC of 0.1 µg/mL (≈ 0.243 µM).
For COC(=O)/C=C/c1cn([C@H]2C[C@H](O)[C@@H](CO)O2)c(=O)[nH]c1=O, the MIC was 10 µg/mL (≈ 32 µM).
